# Source: ChEMBL document CHEMBL3784971, “Synthesis, characterization, antimicrobial and biofilm inhibitory studies of new esterquats” (Bioorg Med Chem Lett, 2016)
# Assays:
# Staphylococcus aureus [1] = test: Antimicrobial activity against Staphylococcus aureus MTCC 96 assessed as growth inhibition after 24 hrs by agar well diffusion method; assay type: functional; conditions: MTCC 96, 24 h
# Bacillus subtilis [2] = test: Antimicrobial activity against Bacillus subtilis MTCC 121 assessed as growth inhibition after 24 hrs by agar well diffusion method; assay type: functional; conditions: MTCC 121, 24 h
# Staphylococcus aureus [3] = test: Antimicrobial activity against Staphylococcus aureus MLS16 MTCC 2940 assessed as growth inhibition after 24 hrs by agar well diffusion method; assay type: functional; conditions: MLS16 MTCC 2940, 24 h
# Micrococcus luteus [4] = test: Antimicrobial activity against Micrococcus luteus MTCC 2470 assessed as growth inhibition after 24 hrs by agar well diffusion method; assay type: functional; conditions: MTCC 2470, 24 h
# Raoultella planticola [5] = test: Antimicrobial activity against Klebsiella planticola MTCC 530 assessed as growth inhibition after 24 hrs by agar well diffusion method; assay type: functional; conditions: MTCC 530, 24 h
# Escherichia coli [6] = test: Antimicrobial activity against Escherichia coli MTCC 739 assessed as growth inhibition after 24 hrs by agar well diffusion method; assay type: functional; conditions: MTCC 739, 24 h
# Pseudomonas aeruginosa = test: Antimicrobial activity against Pseudomonas aeruginosa MTCC 2453 assessed as growth inhibition after 24 hrs by agar well diffusion method; assay type: functional; conditions: MTCC 2453, 24 h
# Candida albicans [7] = test: Antimicrobial activity against Candida albicans MTCC 3017 assessed as growth inhibition after 24 hrs by agar well diffusion method; assay type: functional; conditions: MTCC 3017, 24 h
# Candida albicans [8] = test: Antimicrobial activity against Candida albicans MTCC 183 assessed as growth inhibition after 24 hrs by agar well diffusion method; assay type: functional; conditions: MTCC 183, 24 h
# Candida albicans [9] = test: Antimicrobial activity against Candida albicans MTCC 227 assessed as growth inhibition after 24 hrs by agar well diffusion method; assay type: functional; conditions: MTCC 227, 24 h
# Candida albicans [10] = test: Antimicrobial activity against Candida albicans MTCC 854 assessed as growth inhibition after 24 hrs by agar well diffusion method; assay type: functional; conditions: MTCC 854, 24 h
# Candida albicans [11] = test: Antimicrobial activity against Candida albicans MTCC 1637 assessed as growth inhibition after 24 hrs by agar well diffusion method; assay type: functional; conditions: MTCC 1637, 24 h
# Candida albicans [12] = test: Antimicrobial activity against Candida albicans MTCC 3018 assessed as growth inhibition after 24 hrs by agar well diffusion method; assay type: functional; conditions: MTCC 3018, 24 h
# Candida albicans [13] = test: Antimicrobial activity against Candida albicans MTCC 3958 assessed as growth inhibition after 24 hrs by agar well diffusion method; assay type: functional; conditions: MTCC 3958, 24 h
# Candida albicans [14] = test: Antimicrobial activity against Candida albicans MTCC 4748 assessed as growth inhibition after 24 hrs by agar well diffusion method; assay type: functional; conditions: MTCC 4748, 24 h
# Candida albicans [15] = test: Antimicrobial activity against Candida albicans MTCC 7315 assessed as growth inhibition after 24 hrs by agar well diffusion method; assay type: functional; conditions: MTCC 7315, 24 h
# Candida parapsilosis [16] = test: Antimicrobial activity against Candida parapsilosis MTCC 1744 assessed as growth inhibition after 24 hrs by agar well diffusion method; assay type: functional; conditions: Lodderomyces parapsilosis, MTCC 1744, 24 h
# [Candida] aaseri [17] = Antimicrobial activity against Candida aaseri MTCC 1962 assessed as growth inhibition after 24 hrs by agar well diffusion method; assay type: functional; conditions: Yamadazyma aaseri, MTCC 1962, 24 h
# Nakaseomyces glabratus [18] = test: Antimicrobial activity against Candida glabrata MTCC 3019 assessed as growth inhibition after 24 hrs by agar well diffusion method; assay type: functional; conditions: MTCC 3019, 24 h
# Pichia kudriavzevii [19] = test: Antimicrobial activity against Candida krusei MTCC 3020 assessed as growth inhibition after 24 hrs by agar well diffusion method; assay type: functional; conditions: MTCC 3020, 24 h
# Pichia sporocuriosa [20] = test: Antimicrobial activity against Issatchenkia hanoiensis MTCC 4755 assessed as growth inhibition after 24 hrs by agar well diffusion method; assay type: functional; conditions: MTCC 4755, 24 h
# Staphylococcus aureus [21] = test: Bactericidal activity against Staphylococcus aureus MTCC 96 after 24 hrs by serial dilution method; assay type: functional; conditions: MTCC 96, 24 h
# Bacillus subtilis [22] = test: Bactericidal activity against Bacillus subtilis MTCC 121 after 24 hrs by serial dilution method; assay type: functional; conditions: MTCC 121, 24 h
# Staphylococcus aureus [23] = test: Bactericidal activity against Staphylococcus aureus MLS16 MTCC 2940 after 24 hrs by serial dilution method; assay type: functional; conditions: MLS16 MTCC 2940, 24 h
# Micrococcus luteus [24] = test: Bactericidal activity against Micrococcus luteus MTCC 2470 after 24 hrs by serial dilution method; assay type: functional; conditions: MTCC 2470, 24 h
# Raoultella planticola [25] = test: Bactericidal activity against Klebsiella planticola MTCC 530 after 24 hrs by serial dilution method; assay type: functional; conditions: MTCC 530, 24 h
# Escherichia coli [26] = test: Bactericidal activity against Escherichia coli MTCC 739 after 24 hrs by serial dilution method; assay type: functional; conditions: MTCC 739, 24 h
# Candida albicans [27] = test: Fungicidal activity against Candida albicans MTCC 3017 after 24 hrs by serial dilution method; assay type: functional; conditions: MTCC 3017, 24 h
# Candida albicans [28] = test: Fungicidal activity against Candida albicans MTCC 183 after 24 hrs by serial dilution method; assay type: functional; conditions: MTCC 183, 24 h
# Candida albicans [29] = test: Fungicidal activity against Candida albicans MTCC 227 after 24 hrs by serial dilution method; assay type: functional; conditions: MTCC 227, 24 h
# Candida albicans [30] = test: Fungicidal activity against Candida albicans MTCC 854 after 24 hrs by serial dilution method; assay type: functional; conditions: MTCC 854, 24 h
# Candida albicans [31] = test: Fungicidal activity against Candida albicans MTCC 1637 after 24 hrs by serial dilution method; assay type: functional; conditions: MTCC 1637, 24 h
# Candida albicans [32] = test: Fungicidal activity against Candida albicans MTCC 3018 after 24 hrs by serial dilution method; assay type: functional; conditions: MTCC 3018, 24 h
# Candida albicans [33] = test: Fungicidal activity against Candida albicans MTCC 3958 after 24 hrs by serial dilution method; assay type: functional; conditions: MTCC 3958, 24 h
# Candida albicans [34] = test: Fungicidal activity against Candida albicans MTCC 4748 after 24 hrs by serial dilution method; assay type: functional; conditions: MTCC 4748, 24 h
# Candida albicans [35] = test: Fungicidal activity against Candida albicans MTCC 7315 after 24 hrs by serial dilution method; assay type: functional; conditions: MTCC 7315, 24 h
# Candida parapsilosis [36] = test: Fungicidal activity against Candida parapsilosis MTCC 1744 after 24 hrs by serial dilution method; assay type: functional; conditions: Lodderomyces parapsilosis, MTCC 1744, 24 h
# [Candida] aaseri [37] = Fungicidal activity against Candida aaseri MTCC 1962 after 24 hrs by serial dilution method; assay type: functional; conditions: Yamadazyma aaseri, MTCC 1962, 24 h
# Nakaseomyces glabratus [38] = test: Fungicidal activity against Candida glabrata MTCC 3019 after 24 hrs by serial dilution method; assay type: functional; conditions: MTCC 3019, 24 h
# Pichia kudriavzevii [39] = test: Fungicidal activity against Candida krusei MTCC 3020 after 24 hrs by serial dilution method; assay type: functional; conditions: MTCC 3020, 24 h
# Pichia sporocuriosa [40] = test: Fungicidal activity against Issatchenkia hanoiensis MTCC 4755 after 24 hrs by serial dilution method; assay type: functional; conditions: MTCC 4755, 24 h
# Staphylococcus aureus [41] = test: Antibiofilm activity against Staphylococcus aureus MTCC 96 after 24 hrs by crystal violet staining based assay; assay type: functional, organism-based; conditions: MTCC 96, 24 h
# How it was run: (§1)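 Biofilm inhibition tested for amine esters and esterquats. IC50 values (µg/mL) are the mean of three determinations, with ciprofloxacin as reference.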
# Bacillus subtilis [42] = test: Antibiofilm activity against Bacillus subtilis MTCC 121 after 24 hrs by crystal violet staining based assay; assay type: functional, organism-based; conditions: MTCC 121, 24 h; how it was run: as §1
# Staphylococcus aureus [43] = test: Antibiofilm activity against Staphylococcus aureus MLS16 MTCC 2940 after 24 hrs by crystal violet staining based assay; assay type: functional, organism-based; conditions: MLS16 MTCC 2940, 24 h; how it was run: as §1
# Micrococcus luteus [44] = test: Antibiofilm activity against Micrococcus luteus MTCC 2470 after 24 hrs by crystal violet staining based assay; assay type: functional, organism-based; conditions: MTCC 2470, 24 h; how it was run: as §1
structure (smiles),measurement,setting,value
CCCCCCCCCCCC[N+](C)(C)CCCCCCCCCCC(=O)OC.[Cl-],MIC,Staphylococcus aureus [1],15.6 µg/mL
same,MIC,Bacillus subtilis [2],15.6 µg/mL
same,MIC,Staphylococcus aureus [3],7.8 µg/mL
same,MIC,Micrococcus luteus [4],7.8 µg/mL
same,MIC,Raoultella planticola [5],7.8 µg/mL
same,MIC,Escherichia coli [6],15.6 µg/mL
same,MIC,Pseudomonas aeruginosa,> 125 µg/mL
same,MIC,Candida albicans [7],31.2 µg/mL
same,MIC,Candida albicans [8],31.2 µg/mL
same,MIC,Candida albicans [9],31.2 µg/mL
same,MIC,Candida albicans [10],31.2 µg/mL
same,MIC,Candida albicans [11],62.5 µg/mL
same,MIC,Candida albicans [12],62.5 µg/mL
same,MIC,Candida albicans [13],62.5 µg/mL
same,MIC,Candida albicans [14],15.6 µg/mL
same,MIC,Candida albicans [15],31.2 µg/mL
same,MIC,Candida parapsilosis [16],62.5 µg/mL
same,MIC,[Candida] aaseri [17],31.2 µg/mL
same,MIC,Nakaseomyces glabratus [18],31.2 µg/mL
same,MIC,Pichia kudriavzevii [19],62.5 µg/mL
same,MIC,Pichia sporocuriosa [20],31.2 µg/mL
same,MBC,Staphylococcus aureus [21],31.2 µg/mL
same,MBC,Bacillus subtilis [22],31.2 µg/mL
same,MBC,Staphylococcus aureus [23],31.2 µg/mL
same,MBC,Micrococcus luteus [24],31.2 µg/mL
same,MBC,Raoultella planticola [25],15.6 µg/mL
same,MBC,Escherichia coli [26],31.2 µg/mL
same,MFC,Candida albicans [27],62.5 µg/mL
same,MFC,Candida albicans [28],31.2 µg/mL
same,MFC,Candida albicans [29],31.2 µg/mL
same,MFC,Candida albicans [30],62.5 µg/mL
same,MFC,Candida albicans [31],62.5 µg/mL
same,MFC,Candida albicans [32],62.5 µg/mL
same,MFC,Candida albicans [33],31.2 µg/mL
same,MFC,Candida albicans [34],31.2 µg/mL
same,MFC,Candida albicans [35],31.2 µg/mL
same,MFC,Candida parapsilosis [36],62.5 µg/mL
same,MFC,[Candida] aaseri [37],62.5 µg/mL
same,MFC,Nakaseomyces glabratus [38],31.2 µg/mL
same,MFC,Pichia kudriavzevii [39],62.5 µg/mL
same,MFC,Pichia sporocuriosa [40],62.5 µg/mL
same,IC50,Staphylococcus aureus [41],9.1 µg/mL
same,IC50,Bacillus subtilis [42],8.5 µg/mL
same,IC50,Staphylococcus aureus [43],22.2 µg/mL
same,IC50,Micrococcus luteus [44],8.8 µg/mL
Clc1ccc(COC(Cn2ccnc2)c2ccc(Cl)cc2Cl)c(Cl)c1 (stereo not drawn) [MICONAZOLE],MIC,Candida albicans [7],7.8 µg/mL
same,MIC,Candida albicans [8],7.8 µg/mL
same,MIC,Candida albicans [9],7.8 µg/mL
same,MIC,Candida albicans [10],7.8 µg/mL
same,MIC,Candida albicans [11],7.8 µg/mL
same,MIC,Candida albicans [12],7.8 µg/mL
same,MIC,Candida albicans [13],7.8 µg/mL
same,MIC,Candida albicans [14],7.8 µg/mL
same,MIC,Candida albicans [15],7.8 µg/mL
same,MIC,Candida parapsilosis [16],7.8 µg/mL
same,MIC,[Candida] aaseri [17],7.8 µg/mL
same,MIC,Nakaseomyces glabratus [18],7.8 µg/mL
same,MIC,Pichia kudriavzevii [19],7.8 µg/mL
same,MIC,Pichia sporocuriosa [20],7.8 µg/mL
same,MFC,Candida albicans [27],7.8 µg/mL
same,MFC,Candida albicans [28],7.8 µg/mL
same,MFC,Candida albicans [29],15.6 µg/mL
same,MFC,Candida albicans [30],15.6 µg/mL
same,MFC,Candida albicans [31],15.6 µg/mL
same,MFC,Candida albicans [32],7.8 µg/mL
same,MFC,Candida albicans [33],15.6 µg/mL
same,MFC,Candida albicans [34],7.8 µg/mL
same,MFC,Candida albicans [35],7.8 µg/mL
same,MFC,Candida parapsilosis [36],7.8 µg/mL
same,MFC,[Candida] aaseri [37],7.8 µg/mL
same,MFC,Nakaseomyces glabratus [38],15.6 µg/mL
same,MFC,Pichia kudriavzevii [39],7.8 µg/mL
same,MFC,Pichia sporocuriosa [40],7.8 µg/mL
